Reference: ChEMBL document CHEMBL1833815, “Novel inhibitors of NRH:quinone oxidoreductase 2 (NQO2): crystal structures, biochemical activity, and intracellular effects of imidazoacridin-6-ones” (J Med Chem, 2011)
Calls of active or inactive are those of the source. The calls are words filed in the database; no cut-off is given here.

Key:
[1] = target: T1, Ribosyldihydronicotinamide dehydrogenase [quinone] (Homo sapiens, UniProt P16083); assay: Inhibition of human recombinant NQO2 assessed as reduction of DCPIP by spectrophotometry
T1 sequence (P16083 whole entry): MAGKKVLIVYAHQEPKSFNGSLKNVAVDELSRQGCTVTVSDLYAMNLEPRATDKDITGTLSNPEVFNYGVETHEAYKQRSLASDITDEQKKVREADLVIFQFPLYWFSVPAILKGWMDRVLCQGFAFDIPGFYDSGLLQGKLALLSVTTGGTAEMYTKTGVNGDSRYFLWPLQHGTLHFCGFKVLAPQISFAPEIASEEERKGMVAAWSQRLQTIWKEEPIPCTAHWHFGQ
Procedure, shortened: (§1)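 Recombinant human NQO2 (His-tag/size-exclusion purified from E. coli BL21) diluted to give about 0.1 A/min. Assay in 50 mM phosphate pH 7.4 with 40 μM DCPIP, 200 μM NRH, and inhibitor in DMSO (1.0% v/v final), with or without 2 μM BSA, at 37 °C. DCPIP reduction followed at 600 nm. IC50 = 50% reduction of initial rate by nonlinear fit; triplicates, three experiments.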

[2] = target: T2, Ribosyldihydronicotinamide dehydrogenase [quinone] (Homo sapiens) (UniProt P16083); assay: Ratio of IC50 for human recombinant NQO2 in the presence of BSA to IC50 for human recombinant NQO2 in the absence of BSA; procedure, shortened: as §1
T2 sequence (whole entry): T1 sequence (P16083 whole entry)

[3] = system: HCT-116; assay: Cytotoxicity against human HCT116 cells after 96 hrs by MTT assay; assay type: cell-based; settings: HCT-116, 96 h
Procedure, shortened: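 HCT116 cells in RPMI-1640 with 10% FCS and 2 mM glutamine, seeded at 2.5 × 10³ per well, left overnight, then exposed continuously for 96 h in full medium. Viability by MTT (1.5 mM final, 4 h, DMSO solubilization, A540). IC50 = concentration reducing OD by 50% relative to vehicle controls; repeated on at least three occasions.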

[4] = system: HCT-116; assay: Cytotoxicity against human HCT116 cells after 24 hrs by MTT assay; assay type: cell-based; settings: HCT-116, 24 h
Procedure, shortened: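 HCT116 cells in RPMI-1640 with 10% FCS and 2 mM glutamine, seeded at 2.5 × 10³ per well and attached overnight. Exposed to compound for 24 h, then drug replaced with fresh medium, growth to 96 h total. MTT 1.5 mM final for 4 h, formazan in DMSO, A540. IC50 = concentration giving 50% OD reduction versus vehicle; ≥3 separate experiments.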

[5] = Drug uptake in nucleus of human MDA468 cells assessed as subcellular localization at 5 uM after 3 hrs by phalloidin-based fluorescent imaging; assay type: ADME, cell-based; settings: mda-mb-468, 3 h
Procedure, shortened: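 MDA-MB-468 cells grown on coverslips to about 70% confluency, exposed 3 h, fixed in 3.6% formaldehyde plus 0.2% glutaraldehyde, permeabilised with 0.1% Triton X-100, blocked in 10% BSA, stained with Alexa Fluor 568 phalloidin (1:1000) for actin. Imaged by fluorescence microscopy; compound excited at 340 nm, emission 520 nm; phalloidin read at 568 nm.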

[6] = target: T1, Ribosyldihydronicotinamide dehydrogenase [quinone]; assay: Inhibition of human recombinant NQO2 assessed as reduction of DCPIP by spectrophotometry in the presence of 2 uM BSA
Procedure, shortened: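 Recombinant human NQO2 (His-tag/size-exclusion purified, expressed in BL21 codon+ cells) in 50 mM phosphate pH 7.4 with 40 μM DCPIP and 200 μM NRH, 2 μM BSA present, inhibitor in DMSO (1.0% v/v final), 37 °C. DCPIP reduction followed at 600 nm; IC50 = 50% drop in initial rate by nonlinear fit; triplicates, three experiments.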

[7] = system: Nucleic Acid; assay: Binding affinity to calf thymus DNA assessed as increase in melting temperature at 10 uM; assay type: nucleic-acid assay; settings: Bos taurus
Procedure, shortened: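 Calf thymus DNA (20 μg/mL) with 10 μM compound in low-salt phosphate buffer (7.5 mM NaH₂PO₄, 1 mM EDTA, pH 7.0). Cuvettes heated from 37 to 98 °C with A260 read at every degree. Tm taken from at least three independent determinations; 10 μM adriamycin served as positive control.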

[8] = Drug uptake in nucleus of human MDA468 cells assessed as subcellular localization at 25 uM after 3 hrs by phalloidin-based fluorescent imaging; assay type: ADME, cell-based; settings: mda-mb-468, 3 h
Procedure, shortened: (§2)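 MDA-MB-468 cells on coverslips at about 70% confluence treated 3 h. Fixed in 3.6% formaldehyde plus 0.2% glutaraldehyde, permeabilized with 0.1% Triton X-100, blocked in 10% BSA. Counterstained with Alexa Fluor 568 phalloidin (1:1000) to show actin architecture. Compound fluorescence imaged at excitation 340 nm, emission 520 nm; phalloidin visualized at 568 nm.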

[9] = target: T2, Ribosyldihydronicotinamide dehydrogenase [quinone] (Homo sapiens); assay: Inhibition of NQO2-mediated activation of CB1954 in human MDA468 cells at 100 uM after 3 hrs in the presence of 100 uM […]; assay type: cell-based; settings: MDA-MB-468
Procedure, shortened: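 MDA468 cells exposed 3 h to inhibitor together with CB1954 (10 μM in figure; varying concentrations per methods) plus 100 μM NRH cofactor. Cells then washed with PBS, refed with fresh medium, and incubated to 96 h total. Viability measured by MTT assay; protection from CB1954 toxicity serves as a readout of cellular NQO2 inhibition.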

[10] = Drug uptake in cytoplasm of human MDA468 cells at 25 uM after 3 hrs by phalloidin-based fluorescence imaging; assay type: ADME, cell-based; settings: mda-mb-468, 3 h; procedure, shortened: as §2

Compound	IC50 [1]	Ratio IC50 [2]	Tm [7]	Drug uptake [8]	inhibition [9]	Drug uptake [10]	IC50 [3]	IC50 [4]	Drug uptake [5]	IC50 [6]
CN(C)CCNc1ccc2ncn3c4ccccc4c(=O)c1c23	115 nM	38					600 nM	2530 nM		
COc1ccc2c(c1)c(=O)c1c(NCCN(C)C)ccc3ncn2c31	59 nM	54	88.6 °C				510 nM	2100 nM	Active	3200 nM
CCN(CC)CCNc1ccc2ncn3c4ccc(O)cc4c(=O)c1c23 [C-1311]	126 nM						1140 nM	4160 nM		
Cc1nc2ccc(NCCN(C)C)c3c(=O)c4cc(O)ccc4n1c23	90 nM						950 nM	3010 nM		
CN(C)CCNc1ccc2ncn3c4ccc(O)cc4c(=O)c1c23	83 nM						370 nM	1610 nM		
Cc1nc2ccc(NCCN(C)C)c3c(=O)c4ccccc4n1c23	90 nM						500 nM	1940 nM		
C[N+](C)([O-])CCNc1ccc2ncn3c4ccccc4c(=O)c1c23	96 nM	6.5					12100 nM	41000 nM		
COc1cccc2c1C(=O)c1c(O)c3c(c(O)c1C2=O)C[C@@](O)(C(=O)CO)C[C@@H]3O[C@H]1C[C@H](N)[C@H](O)[C@H](C)O1			90.8 °C							
Cc1nc2ccc(NCC[N+](C)(C)[O-])c3c(=O)c4cc(F)ccc4n1c23	97 nM						9200 nM	31000 nM		
Cc1nc2ccc(NCCN(C)C)c3c(=O)c4cc(F)ccc4n1c23	83 nM						510 nM	2110 nM		
Cc1nc2ccc(NCCN(C)C)c3c(=O)c4cc(Br)ccc4n1c23	74 nM						440 nM	1910 nM		
CN(C)CCNc1ccc2ncn3c4ccc(F)cc4c(=O)c1c23	97 nM						660 nM	2900 nM		
C[N+](C)([O-])CCNc1ccc2ncn3c4ccc(F)cc4c(=O)c1c23	205 nM						17300 nM	40300 nM		

More lines, main results first:

IC50 [1]	Ratio IC50 [2]	Tm [7]	Drug uptake [8]	inhibition [9]	Drug uptake [10]	Compound	IC50 [3]	IC50 [4]	Drug uptake [5]	IC50 [6]
56 nM						Cc1nc2ccc(NCC[N+](C)(C)[O-])c3c(=O)c4ccccc4n1c23	16100 nM	34900 nM		
54 nM						CCN(CC)CCNc1ccc2nc(C)n3c4ccc(O)cc4c(=O)c1c23	930 nM	5460 nM		
46 nM						COc1ccc2c(c1)c(=O)c1c(NCCN(C)C)ccc3nc(C)n2c31	460 nM	1860 nM		
14 nM	7	85 °C	Not Active	Active	Active	COc1ccc2c(c1)c(=O)c1c(NCC[N+](C)(C)[O-])ccc3ncn2c31	12800 nM	40300 nM		98 nM
47 nM						Cc1nc2ccc(NCC[N+](C)(C)[O-])c3c(=O)c4cc(Br)ccc4n1c23	10600 nM	49000 nM		
42 nM						C[N+](C)([O-])CCNc1ccc2ncn3c4ccc(O)cc4c(=O)c1c23	19700 nM	38700 nM		
73 nM						COc1ccc2c(c1)c(=O)c1c(NCC[N+](C)(C)[O-])ccc3nc(C)n2c31	11400 nM	58200 nM		
